ChEMBL document CHEMBL1909624, “BRN-103, a novel nicotinamide derivative, inhibits VEGF-induced angiogenesis and proliferation in human umbilical vein endothelial cells” (2011)
Each block holds one compound with its values, some of them ahead of it. Active and inactive are the calls of the source. The calls are words filed in the database; no cut-off is given here.

Legend:
HUVEC [1] = assay: Cytotoxicity against human HUVEC; format: functional
HUVEC [2] = assay: Antiangiogenic activity in HUVEC assessed as decrease in VEGF-induced cell migration at 50 uM after 24 hrs by transwell migration assay; format: functional, cell-based; details: Homo sapiens
HUVEC [3] = assay: Antiangiogenic activity in HUVEC assessed as decrease in VEGF-induced cell migration at 25 uM after 24 hrs by transwell migration assay; format: functional, cell-based; details: Homo sapiens
HUVEC [4] = assay: Antiangiogenic activity in HUVEC assessed as inhibition of VEGF-induced cell proliferation at 1 uM by BrdU incorporation assay; format: functional, cell-based; details: Homo sapiens
Procedure, shortened: (§1)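 DNA synthesis was measured by BrdU incorporation in 0.1% serum-starved HUVECs stimulated with VEGF, with or without compound. Incorporated BrdU was detected with an anti-BrdU monoclonal antibody using a commercial ELISA kit. Mean of three experiments with SD; ANOVA with Dunnett's post-hoc test.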

HUVEC [5] = assay: Antiangiogenic activity in HUVEC assessed as decrease in VEGF-induced cell migration at 1 uM after 24 hrs by transwell migration assay; format: functional, cell-based; details: Homo sapiens
Procedure, shortened: (§2)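 HUVECs were seeded in a Boyden chamber on a porous membrane, with test compound in 0.1% EBM in the upper chamber and 10 ng/ml VEGF in the lower. After 24 h, cells that had crossed the pores were counted. Mean of three independent experiments with SD; ANOVA with Dunnett's post-hoc test.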

HUVEC [6] = assay: Inhibition of ERK phosphorylation at Thr202/Tyr204 in VEGF-stimulated HUVEC at 1 uM preincubated for 1 hr before VEGF induction measured after 5 mins by Western blot analysis; format: cell-based; details: Homo sapiens
Procedure, shortened: (§3)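 0.1% serum-starved HUVECs were pretreated with compound for 1 h, then given 10 ng/ml VEGF for 5 min (p-ERK), 30 min (p-AKT) or 1 h (p-eNOS). Lysates were Western-blotted with phospho-specific and total AKT, ERK and eNOS antibodies. Bands were quantified as the mean of three experiments with SD; ANOVA with Dunnett's test.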

HUVEC [7] = assay: Inhibition of AKT phosphorylation at Ser-473 in VEGF-stimulated HUVEC at 1 uM preincubated for 1 hr before VEGF induction measured after 30 mins by Western blot analysis; format: cell-based; details: Homo sapiens; procedure, shortened: as §3
[8] = target: T1, Nitric oxide synthase 3 (Homo sapiens) (UniProt P29474); assay: Inhibition of eNOS phosphorylation at […] in VEGF-stimulated HUVEC at 1 uM preincubated for 1 hr before VEGF induction measured after 1 hr by Western blot analysis; procedure, shortened: as §3
T1 sequence (whole entry): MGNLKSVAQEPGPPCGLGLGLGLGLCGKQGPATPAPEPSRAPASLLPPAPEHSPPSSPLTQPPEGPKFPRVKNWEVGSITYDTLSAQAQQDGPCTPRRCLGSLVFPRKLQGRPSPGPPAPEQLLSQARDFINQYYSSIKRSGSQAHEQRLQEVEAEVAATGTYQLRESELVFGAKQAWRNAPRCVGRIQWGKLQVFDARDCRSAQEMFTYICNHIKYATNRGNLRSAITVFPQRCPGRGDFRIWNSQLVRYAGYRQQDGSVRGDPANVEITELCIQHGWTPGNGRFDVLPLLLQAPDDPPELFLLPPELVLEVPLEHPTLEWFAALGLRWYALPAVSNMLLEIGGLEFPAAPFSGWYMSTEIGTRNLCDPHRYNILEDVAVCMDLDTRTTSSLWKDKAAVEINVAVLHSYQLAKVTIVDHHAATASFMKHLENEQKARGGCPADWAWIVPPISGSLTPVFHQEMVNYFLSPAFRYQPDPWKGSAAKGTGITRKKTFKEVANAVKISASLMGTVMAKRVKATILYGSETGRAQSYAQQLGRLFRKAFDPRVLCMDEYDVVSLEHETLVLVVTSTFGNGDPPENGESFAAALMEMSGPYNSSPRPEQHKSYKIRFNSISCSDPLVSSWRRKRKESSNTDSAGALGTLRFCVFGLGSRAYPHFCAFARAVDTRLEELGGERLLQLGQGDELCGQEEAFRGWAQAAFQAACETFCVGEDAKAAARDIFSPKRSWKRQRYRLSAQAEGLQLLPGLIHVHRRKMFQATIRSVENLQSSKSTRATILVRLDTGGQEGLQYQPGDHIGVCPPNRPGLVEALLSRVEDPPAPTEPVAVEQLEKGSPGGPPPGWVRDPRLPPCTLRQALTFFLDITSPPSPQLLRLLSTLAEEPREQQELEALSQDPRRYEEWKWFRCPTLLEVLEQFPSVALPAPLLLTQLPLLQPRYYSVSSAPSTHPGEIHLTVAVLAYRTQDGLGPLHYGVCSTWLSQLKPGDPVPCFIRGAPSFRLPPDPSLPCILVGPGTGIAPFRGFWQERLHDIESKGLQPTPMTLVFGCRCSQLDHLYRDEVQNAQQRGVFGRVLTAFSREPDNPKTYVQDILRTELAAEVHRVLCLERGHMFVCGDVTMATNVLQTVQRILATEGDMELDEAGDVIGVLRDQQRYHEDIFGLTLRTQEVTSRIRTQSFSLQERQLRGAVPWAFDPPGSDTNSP

HUVEC [9] = assay: Antiangiogenic activity in HUVEC assessed as decrease in VEGF-induced cell migration at 10 uM after 24 hrs by transwell migration assay; format: functional, cell-based; details: Homo sapiens
[10] = target: Vascular endothelial growth factor receptor 2 (Homo sapiens) (UniProt P35968); assay: Inhibition of VEGFR2 phosphorylation at tyr-1175 in VEGF-stimulated HUVEC preincubated for 1 hr before VEGF induction measured after 5 mins by Western blot analysis
Chain of Vascular endothelial growth factor receptor 2 (Homo sapiens) (P35968 whole entry): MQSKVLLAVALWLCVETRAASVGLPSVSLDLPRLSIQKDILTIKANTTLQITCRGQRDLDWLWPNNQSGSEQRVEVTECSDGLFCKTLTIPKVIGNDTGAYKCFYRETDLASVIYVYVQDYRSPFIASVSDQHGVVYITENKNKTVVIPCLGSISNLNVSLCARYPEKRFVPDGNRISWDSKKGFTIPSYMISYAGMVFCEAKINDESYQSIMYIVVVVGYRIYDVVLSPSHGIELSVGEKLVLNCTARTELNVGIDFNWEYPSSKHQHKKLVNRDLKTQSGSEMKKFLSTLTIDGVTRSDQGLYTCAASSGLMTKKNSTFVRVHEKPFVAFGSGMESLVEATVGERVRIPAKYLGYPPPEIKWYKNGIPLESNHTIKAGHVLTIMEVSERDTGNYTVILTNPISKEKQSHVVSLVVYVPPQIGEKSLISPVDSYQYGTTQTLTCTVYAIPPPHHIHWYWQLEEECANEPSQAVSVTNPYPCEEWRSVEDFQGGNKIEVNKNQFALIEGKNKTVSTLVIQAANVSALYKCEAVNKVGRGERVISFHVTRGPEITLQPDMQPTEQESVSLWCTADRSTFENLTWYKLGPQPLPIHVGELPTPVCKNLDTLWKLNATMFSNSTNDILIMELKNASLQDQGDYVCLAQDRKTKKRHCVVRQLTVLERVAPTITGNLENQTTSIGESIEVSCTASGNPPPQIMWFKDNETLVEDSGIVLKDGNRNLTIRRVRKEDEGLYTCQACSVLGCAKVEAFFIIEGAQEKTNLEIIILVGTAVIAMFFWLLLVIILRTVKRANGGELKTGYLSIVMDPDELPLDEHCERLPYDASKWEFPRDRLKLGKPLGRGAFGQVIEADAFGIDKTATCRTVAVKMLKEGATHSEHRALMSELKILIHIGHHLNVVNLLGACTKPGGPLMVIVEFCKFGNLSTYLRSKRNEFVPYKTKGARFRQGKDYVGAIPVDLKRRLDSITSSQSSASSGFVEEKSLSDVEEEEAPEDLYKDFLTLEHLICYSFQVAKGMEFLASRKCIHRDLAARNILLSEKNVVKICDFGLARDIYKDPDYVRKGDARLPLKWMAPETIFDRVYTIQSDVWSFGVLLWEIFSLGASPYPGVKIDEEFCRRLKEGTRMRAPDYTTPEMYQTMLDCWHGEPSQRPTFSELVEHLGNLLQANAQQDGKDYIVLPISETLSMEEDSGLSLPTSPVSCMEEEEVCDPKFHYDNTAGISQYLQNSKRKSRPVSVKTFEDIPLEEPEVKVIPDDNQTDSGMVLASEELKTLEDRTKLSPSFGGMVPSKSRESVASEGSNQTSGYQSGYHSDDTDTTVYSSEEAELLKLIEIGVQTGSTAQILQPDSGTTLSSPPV
Procedure, shortened: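 HUVECs were pretreated with compound for 1 h, stimulated with 10 ng/ml VEGF for 5 min, and lysed. Western blot used an anti-phospho-VEGFR2 antibody, with total VEGFR and β-actin as internal controls. Blot representative of three separate experiments.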

Aorta = assay: Inhibition of VEGF-induced angiogenesis in C57BL/6 mouse aortic rings assessed as decrease in microvessel sprouting after 7 days; format: functional, tissue-based
HUVEC [11] = assay: Inhibition of AKT phosphorylation at Ser-473 in VEGF-stimulated HUVEC preincubated for 1 hr before VEGF induction measured after 30 mins by Western blot analysis; format: cell-based; details: Homo sapiens; procedure, shortened: as §3
[12] = target: T1, Nitric oxide synthase 3 (Homo sapiens); assay: Inhibition of eNOS phosphorylation at […] in VEGF-stimulated HUVEC preincubated for 1 hr before VEGF induction measured after 1 hr by Western blot analysis; procedure, shortened: as §3
HUVEC [13] = assay: Antiangiogenic activity in HUVEC assessed as decrease in VEGF-induced cell migration after 24 hrs by transwell migration assay; format: functional, cell-based; details: Homo sapiens; procedure, shortened: as §2
HUVEC [14] = assay: Antiangiogenic activity in VEGF-stimulated HUVEC assessed as inhibition of capillary tube formation preincubated for 1 hr measured after 6 hrs by photographic analysis; format: functional, cell-based; details: Homo sapiens
Procedure, shortened: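 HUVECs were pretreated with compound for 1 h, then seeded at 4–7 × 10⁴ cells on growth factor-reduced Matrigel in EBM with or without 10 ng/ml VEGF. After 6 h, tubes were photographed at ×100 and counted manually in low-power fields. Mean of three experiments with SD.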

HUVEC [15] = assay: Antiangiogenic activity in HUVEC assessed as decrease in VEGF-induced cell migration after 24 hrs by wound healing assay; details: Homo sapiens
HUVEC [16] = assay: Antiangiogenic activity in HUVEC assessed as inhibition of VEGF-induced cell proliferation by BrdU incorporation assay; format: functional, cell-based; details: Homo sapiens; procedure, shortened: as §1
HUVEC [17] = assay: Inhibition of ERK phosphorylation at Thr202/Tyr204 in VEGF-stimulated HUVEC preincubated for 1 hr before VEGF induction measured after 5 mins by Western blot analysis; format: cell-based; details: Homo sapiens; procedure, shortened: as §3

SMILES: O=C(Nc1cccc(Cl)c1)c1cccnc1NC[C@@H]1CN(Cc2ccc(F)cc2)C(=O)CO1
IC90 (HUVEC [1]): > 50 µM | Activity (HUVEC [2]): Active

SMILES: O=C(Nc1cccc(Cl)c1)c1cccnc1NC1CCN(CO)CC1
Activity (HUVEC [3]): Active | IC90 (HUVEC [1]): 29.2 µM

SMILES: O=C(Nc1cccc(Cl)c1)c1cccnc1N1CCN(C(=O)c2cccc(F)c2)CC1
IC90 (HUVEC [1]): > 50 µM | Activity (HUVEC [2]): Active

inhibition [8]: Active
SMILES: CCN(CC)CCNC(=O)c1c(C)[nH]c(/C=C2\C(=O)Nc3ccc(F)cc32)c1C [SUNITINIB]
inhibition (HUVEC [4]): Active | Activity (HUVEC [5]): Active | inhibition (HUVEC [6]): Active | inhibition (HUVEC [7]): inactive | IC90 (HUVEC [1]): 1 µM

inhibition [10]: Dose-dependent effect | inhibition [12]: Dose-dependent effect
SMILES: O=C(Nc1cccc(Cl)c1)c1cccnc1NC1CCN(Cc2ccccc2)CC1
Activity (HUVEC [9]): Active | inhibition (Aorta): Dose-dependent effect | inhibition (HUVEC [11]): Dose-dependent effect | IC90 (HUVEC [1]): 9.42 µM | Activity (HUVEC [13]): Dose-dependent effect | inhibition (HUVEC [14]): Dose-dependent effect | Activity (HUVEC [15]): Dose-dependent effect | inhibition (HUVEC [16]): Dose-dependent effect | inhibition (HUVEC [17]): Dose-dependent effect

SMILES: COc1ccc(C(=O)N2CCN(c3ncccc3C(=O)Nc3cccc(Cl)c3)CC2)cc1
IC90 (HUVEC [1]): > 50 µM | Activity (HUVEC [2]): Active
